Screens deposited in PubChem BioAssay by The Scripps Research Institute Molecular Screening Center.
This is a sample that favours compounds with a hit; in the whole collection about 3.3% have one here.
rCAG binder: molecules binding r(CAG) RNA repeats; r(CAG) RNA repeat, TO-PRO-1 dye displacement fluorescence; inhibition, % at 3 µM; actives 1.3% (n = 370,000); AID 651821;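 active = inhibition above the plate cutoff, the mean of all test compounds on that plate plus 3 SD, cut at about 35% in these data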;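 note: 0% = DMSO alone and 100% = 100 µM mitoxantrone as full dye displacement; higher means more dye released from RNA so lower well fluorescence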
SIAE inh: human SIAE inhibition, primary screen; SIAE FP-Rh probe binding, fluorescence polarization; inhibition, % at 9.66 µM; actives 0.69% (n = 370,000);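 active = inhibition above a cutoff: mean of compounds within the control limits plus 3 SD of those, cut at about 17% in these data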;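 note: 0% = plate median of compound wells and 100% = probe without SIAE protein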
ABHD4 inh: inhibits mouse alpha/beta hydrolase domain 4; Q8VD66; purified mABHD4, FP-Rh probe fluorescence polarization; inhibition, % at 8.92 µM; actives 0.54% (n = 370,000); AID 720543;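 active = inhibition exceeding the mean over every tested compound plus 3 SD, cut at about 30% in these data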;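 note: 0% = plate median of compound wells and 100% = S159A mutant with DMSO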
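Assay system: mouse ABHD4 enzyme, wild type / Also added: fluorescent activity-based probe FP-Rh / Doses: single nominal dose of 8.92 µM, 0.89% DMSO final / Timing: 45 min compound pre-incubation plus 60 min probe step, 25 °C / Signal: FP readout, ex 525 nm / em 598 nm / Control set: S159A mutant/DMSO as 100%, compound-well median as 0%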
HTRA1 inh: blocks human HTRA1 serine peptidase; Q92743; recombinant HTRA1, FP-rhodamine activity-based probe, fluorescence polarization; inhibition, % at 5.96 µM; actives 0.5% (n = 340,000); AID 504803; in the data active = inhibition above about 36%;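 note: 0% = enzyme with DMSO and 100% = wells lacking enzyme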
PRMT1 FP inh: inhibitors of human PRMT1 | Q99873 | recombinant PRMT1, activity-based probe fluorescence polarization | actives 1.3% (n = 370,000) | AID 652257 | inhibition, % at 2.79 µM;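 active = inhibition above about 21% made by adding two undisclosed values, limit read from the data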
Target sequence (Q99873 whole entry, looked up): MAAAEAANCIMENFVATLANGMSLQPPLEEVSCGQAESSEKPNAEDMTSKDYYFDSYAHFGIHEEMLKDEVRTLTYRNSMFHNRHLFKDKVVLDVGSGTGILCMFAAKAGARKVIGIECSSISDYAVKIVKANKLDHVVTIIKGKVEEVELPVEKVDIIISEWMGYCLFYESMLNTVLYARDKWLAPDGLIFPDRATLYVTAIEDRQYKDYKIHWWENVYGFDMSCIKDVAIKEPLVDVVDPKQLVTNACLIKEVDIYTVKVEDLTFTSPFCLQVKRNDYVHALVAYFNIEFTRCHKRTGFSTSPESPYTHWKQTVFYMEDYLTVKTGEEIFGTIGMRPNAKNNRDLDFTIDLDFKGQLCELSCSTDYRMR
PRMT1 confirm: confirmation of human PRMT1 inhibitors; shares compounds with PRMT1 FP inh; recombinant His-PRMT1, activity-based probe fluorescence polarization; inhibition, % at 2.79 µM; actives 42% (n = 3,300);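 active = mean inhibition across replicates above the hit cutoff derived for the earlier primary screen, cut at about 22% in these data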
Numbers without * were called inactive; / = not tested or not shown.

SMILES	rCAG binder	SIAE inh	ABHD4 inh	HTRA1 inh	PRMT1 FP inh	PRMT1 confirm
C=CCSc1nnc(N2C(=O)C(O)=C(C(=O)c3ccco3)C2c2ccccc2F)s1 (stereo not drawn)	25	-2	1	-14	27*	10
COc1sc(SC)cc1/C=N/NC(=O)c1ccncc1	2	1	-12	-3	38*	-1
CCN(CC)CCCNc1ccc2ncn3c4ccc(O)cc4c(=O)c1c23	-33	2	13	10	116*	133*
NS(=O)(=O)c1cccc(NC(=O)CSc2ncnc3ccccc23)c1	8	-7	-14	-7	37*	14
CN(C)c1ccc(C(=S)N2CCN(Cc3ccccc3)CC2)cc1	-6	2	2	0	55*	64*
CN(C)CCCn1c2c3ccccc3ccc2c2oc(=O)c3ccccc3c21	13	-15	15	-2	29*	1
Cc1ccn2c(NC3CCCCC3)c(-c3ccc(SC4CCCCC4)cc3)nc2c1	4	1	5	/	1	/
CC(C)C(NC(=O)C1CCCCC1)C(=O)NCCc1ccccc1 (stereo not drawn)	-1	7	0	6	25*	-1
O=C(COC(=O)COc1ccc(Cl)cc1)Nc1ccc(F)c([N+](=O)[O-])c1	4	4	3	-1	0	/
CCCN=Cc1sc2ccc(OCC)cc2c1O	13	0	1	8	88*	29*
CC1(C)C=C2C(N(Cc3ccc4c(c3)OCO4)C(=N)N2C(=O)OCc2ccccc2)n2c(=O)n(-c3ccccc3)c(=O)n21 (stereo not drawn)	/	-4	-5	/	2	/
O=C(Nc1nnc(SCc2cccnc2)s1)C1CC(=O)N(c2ccc(F)cc2)C1 (stereo not drawn)	15	1	7	-2	6	/
Cc1ccc(CNc2ncc(-c3ccc4c(c3)OCO4)n2C)cc1	1	12	8	3	0	/
O=[N+]([O-])c1cccc(/C=N\N=C2c3ccccc3-c3ccccc32)c1O	2	15	7	7	-2	/
Nc1nc(SCC(=O)c2cc3ccccc3o2)n[nH]1	17	-1	-2	-2	71*	13
C=CCN1C(=O)[C@@H](CC(=O)N2CCC(c3ccccc3)CC2)[C@]2(C(=O)OCC)CCCCC/C=C/12	2	-1	2	/	-4	/
O=C(NCCF)C1Nc2ccc(OC(F)(F)F)cc2C2C=CCC12 (stereo not drawn)	29	5	26	32	29*	-1
CC1(C(=O)NS(=O)(=O)c2cccc(C#N)c2)CCN1C(=O)C1(c2ccc(Cl)cc2)CCC1 (stereo not drawn)	30	-2	2	/	5	/
O=S(=O)(c1ccc(C(F)(F)F)cc1)N1CCN(CCc2ccccc2)CC1	-3	-4	-2	-10	2	/
O=C(Cn1[nH]c(=O)c2ccccc2c1=O)OCC(=O)c1ccc(Br)cc1	-1	-8	7	-2	0	/
Cc1ccc(N2CC(C(=O)OCC(=O)c3ccc([N+](=O)[O-])cc3)CC2=O)cc1 (stereo not drawn)	2	1	4	-1	29*	48*
S=C(c1ccc(Br)cc1)N1CCN(Cc2ccccc2)CC1	-7	-2	1	-8	64*	77*
COc1ccc(NC(=O)N(C)C[C@@H]2OCc3cn(nn3)CCCC(=O)N([C@H](C)CO)C[C@H]2C)cc1	-3	10	11	4	65*	6
CN(/N=C/c1ccccc1Cl)c1ncc(Cl)cc1C(F)(F)F	0	-2	-2	3	3	/
COc1ccc(-c2cc(-c3ccco3)[nH]c(=O)c2C#N)cc1	15	1	13	10	6	/
SMILES	rCAG binder	SIAE inh	ABHD4 inh	HTRA1 inh	PRMT1 FP inh	PRMT1 confirm
O=C(NCc1ccncc1)c1cccc(S(=O)(=O)Nc2ccc(SC(F)F)cc2)c1	19	-11	-6	-5	64*	56*
Cc1cccc2cc3c(N)c(C(=O)N4CCOCC4)sc3nc12	11	-4	-7	-13	36*	12
COc1ccc(Cl)cc1C1=NOC2(CCC2)C(=O)N1Cc1cccc(C#N)c1	0	-4	-3	/	0	/
O=C(O)/C(=C\c1ccc(-c2ccc(F)cc2)o1)c1ccccc1	27	3	3	-6	28*	16
CN(C)CCCN(C(=O)c1ccc(S(=O)(=O)N2CCc3ccccc32)cc1)c1nc2c(Cl)cccc2s1	2	-4	12	-26	33*	8
CC1CN(C(C)C)C(=S)N(c2ccccc2)C1=O (stereo not drawn)	1	-5	-2	5	-6	/
CCN(Cc1ccccc1)c1ccc(/C=C(\C#N)c2ccccn2)cc1	-31	1	8	-5	57*	-1
COC(CNC(=O)[C@H](Cc1ccccc1)NC1(C(=O)NC2CCCCC2)CCC1)OC	/	11	3	/	-4	/
COc1ccccc1CCC[C@H](CCS(=O)(=O)C(C)C)CC1CCCCC1	4	1	-5	/	2	/
Cc1nnc(N=c2ssnc2Cl)o1	5	10	1	-3	49*	70*
NC(=S)N/N=C/c1ccccc1O	-4	4	2	-3	3	/
Cc1nnc(SCC(=O)NN2C(=O)NC3(CCCCC3)C2=O)s1	0	2	4	4	0	/
COC(=O)[C@]12C[C@H](CC(=O)NCc3ccc(OC)c(OC)c3)C(=O)N(Cc3ccco3)C1=C[C@H](C(C)(C)C)O[C@@H]2C	0	3	1	/	2	/
CCN(CC)C(=O)CC[C@@H]1CC[C@]2(CCCN(Cc3ccc(Br)cc3)C2)O1	-3	12	-7	/	1	/
CC(C)c1ccccc1NC(=O)CCc1nc2ccccc2s1	4	4	0	0	32*	16
Cc1nn(C)c(Sc2ccccc2N)c1[N+](=O)[O-]	0	12	2	2	71*	52*
N#Cc1c(SCc2c(Cl)cccc2Cl)nc(N)[nH]c1=S	23	3	-12	-15	43*	11
CCCNC(=O)N1[C@@H](CO)[C@H](c2ccc(C3=CCCC3)cc2)[C@@H]1CN(CC)S(=O)(=O)c1ccccc1[N+](=O)[O-]	10	4	-6	/	0	/
O=[N+]([O-])c1ccccc1S(=O)(=O)NCc1ccco1	3	-3	-1	/	-6	/
Cc1c(N2C(=O)/C(=C\c3ccccc3O)SC2=S)c(=O)n(-c2ccccc2)n1C	1	5	0	8	47*	83*
CC(=O)C1=C(C)N(CC(C)C)C(=S)NC1c1ccc(Br)cc1 (stereo not drawn)	0	1	0	/	8	/
COc1ccc(CN(Cc2ccc(C(=O)O)cc2)C(=S)Nc2ccc(C)cc2)cc1OC	19	-4	-8	2	3	/
S=c1[nH]nc(-c2cc3ccccc3o2)n1Cc1ccccc1	24	8	11	-4	25*	16
Cc1ccc(CNC(=O)CC(C)S(=O)(=O)c2ccc3c(c2)NC(=O)CS3)o1 (stereo not drawn)	0	-8	6	-6	44*	15
